pIC50: −log10 of the molar value.
Assays:
[1] = system: HepG2; experiment: Cytotoxicity in human HepG2 cells assessed as reduction in cell viability incubated for 48 hrs by MTT assay; type: functional, cell-based; details: HepG2, 48 h
Summary of the method: (§1)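 HepG2 and HL60 (ATCC) grown in DMEM with 10% FBS, 2 mM L-glutamine, penicillin/streptomycin, amphotericin B at 37 °C, 5% CO2. Samples dissolved in DMSO, diluted thousandfold in assay. Cells seeded in serum-free medium, treated with serial concentrations 48 h; MTT 4 h, formazan dissolved in acidified isopropanol, A570. Triplicates averaged; viability relative to untreated/vehicle control.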

[2] = system: HL-60; experiment: Cytotoxicity in human HL60 cells assessed as reduction in cell viability incubated for 48 hrs by MTT assay; type: functional, cell-based; details: HL-60, 48 h; summary of the method: as §1
[3] = system: CCRF-CEM; experiment: Growth inhibition of human CCRF-CEM cells assessed as cell growth at 10 uM after 48 hrs by sulforhodamine B assay; type: functional; details: read-out: Activity
Summary of the method: (§2)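 NCI 60-cell-line panel screen (nine cancer types). Compounds added at single concentration 10^-5 M, cultures incubated 48 h; growth inhibition percentages reported.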

[4] = system: HL-60(TB); experiment: Growth inhibition of human HL-60(TB) cells assessed as cell growth at 10 uM after 48 hrs by sulforhodamine B assay; type: functional; details: HL-60, 48 h, read-out: Activity
Summary of the method: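 Screened by the NCI in its 60-cell-line panel covering nine cancer types, including leukemia. Compounds were added at a single concentration, and the cultures were incubated for 48 h. Results are reported as percent growth inhibition.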

[5] = system: MOLT-4; experiment: Growth inhibition of human MOLT4 cells assessed as cell growth at 10 uM after 48 hrs by sulforhodamine B assay; type: functional; details: MOLT-4, 48 h, read-out: Activity; summary of the method: as §2
[6] = system: SR; experiment: Growth inhibition of human SR cells assessed as cell growth at 10 uM after 48 hrs by sulforhodamine B assay; type: functional; details: read-out: Activity
Summary of the method: (§3)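 NCI 60-cell-line panel from nine tumour types (leukaemia, lung, colon, CNS, melanoma, ovarian, renal, prostate, breast). Each compound was added at one single concentration, and cultures were incubated for 48 h. Results are reported as percent growth inhibition.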

[7] = system: EKVX; experiment: Growth inhibition of human EKVX cells assessed as cell growth at 10 uM after 48 hrs by sulforhodamine B assay; type: functional; details: read-out: Activity; summary of the method: as §2
[8] = system: HOP-62; experiment: Growth inhibition of human HOP62 cells assessed as cell growth at 10 uM after 48 hrs by sulforhodamine B assay; type: functional; details: HOP-62, 48 h, read-out: Activity; summary of the method: as §2
[9] = system: HOP-92; experiment: Growth inhibition of human HOP92 cells assessed as cell growth at 10 uM after 48 hrs by sulforhodamine B assay; type: functional; details: HOP-92, 48 h, read-out: Activity; summary of the method: as §2
[10] = system: NCI-H226; experiment: Growth inhibition of human NCI-H226 cells assessed as cell growth at 10 uM after 48 hrs by sulforhodamine B assay; type: functional; details: NCI-H226, 48 h, read-out: Activity; summary of the method: as §2
[11] = system: NCI-H23; experiment: Growth inhibition of human NCI-H23 cells assessed as cell growth at 10 uM after 48 hrs by sulforhodamine B assay; type: functional; details: NCI-H23, 48 h, read-out: Activity; summary of the method: as §2
[12] = system: NCI-H322M; experiment: Growth inhibition of human NCI-H322M cells assessed as cell growth at 10 uM after 48 hrs by sulforhodamine B assay; type: functional; details: read-out: Activity; summary of the method: as §2
[13] = system: NCI-H460; experiment: Growth inhibition of human NCI-H460 cells assessed as cell growth at 10 uM after 48 hrs by sulforhodamine B assay; type: functional; details: NCI-H460, 48 h, read-out: Activity; summary of the method: as §2
[14] = system: NCI-H522; experiment: Growth inhibition of human NCI-H522 cells assessed as cell growth at 10 uM after 48 hrs by sulforhodamine B assay; type: functional; details: NCI-H522, 48 h, read-out: Activity; summary of the method: as §2
[15] = system: HCT-116; experiment: Growth inhibition of human HCT116 cells assessed as cell growth at 10 uM after 48 hrs by sulforhodamine B assay; type: functional; details: HCT-116, 48 h, read-out: Activity; summary of the method: as §2
[16] = system: HCT-15; experiment: Growth inhibition of human HCT15 cells assessed as cell growth at 10 uM after 48 hrs by sulforhodamine B assay; type: functional; details: HCT-15, 48 h, read-out: Activity; summary of the method: as §2
[17] = system: HT-29; experiment: Growth inhibition of human HT-29 cells assessed as cell growth at 10 uM after 48 hrs by sulforhodamine B assay; type: functional; details: HT-29, 48 h, read-out: Activity; summary of the method: as §2
[18] = system: KM12; experiment: Growth inhibition of human KM12 cells assessed as cell growth at 10 uM after 48 hrs by sulforhodamine B assay; type: functional; details: KM12, 48 h, read-out: Activity; summary of the method: as §2
[19] = system: LOX IMVI; experiment: Growth inhibition of human LOXIMVI cells assessed as cell growth at 10 uM after 48 hrs by sulforhodamine B assay; type: functional; details: read-out: Activity; summary of the method: as §2
[20] = system: M14; experiment: Growth inhibition of human M14 cells assessed as cell growth at 10 uM after 48 hrs by sulforhodamine B assay; type: functional; details: M14, 48 h, read-out: Activity; summary of the method: as §2
[21] = system: SK-MEL-2; experiment: Growth inhibition of human SK-MEL-2 cells assessed as cell growth at 10 uM after 48 hrs by sulforhodamine B assay; type: functional; details: SK-MEL-2, 48 h, read-out: Activity; summary of the method: as §2
[22] = system: IGROV-1; experiment: Growth inhibition of human IGROV1 cells assessed as cell growth at 10 uM after 48 hrs by sulforhodamine B assay; type: functional; details: IGROV-1, 48 h, read-out: Activity; summary of the method: as §2
[23] = system: OVCAR-5; experiment: Growth inhibition of human OVCAR5 cells assessed as cell growth at 10 uM after 48 hrs by sulforhodamine B assay; type: functional; details: OVCAR-5, 48 h, read-out: Activity; summary of the method: as §2
[24] = system: OVCAR-8; experiment: Growth inhibition of human OVCAR8 cells assessed as cell growth at 10 uM after 48 hrs by sulforhodamine B assay; type: functional; details: OVCAR-8, 48 h, read-out: Activity; summary of the method: as §2
[25] = system: NCI/ADR-RES; experiment: Growth inhibition of human NCI-ADR-RES cells assessed as cell growth at 10 uM after 48 hrs by sulforhodamine B assay; type: functional; details: read-out: Activity; summary of the method: as §2
[26] = system: SK-OV-3; experiment: Growth inhibition of human SKOV3 cells assessed as cell growth at 10 uM after 48 hrs by sulforhodamine B assay; type: functional; details: SK-OV-3, 48 h, read-out: Activity; summary of the method: as §2
[27] = system: A498; experiment: Growth inhibition of human A498 cells assessed as cell growth at 10 uM after 48 hrs by sulforhodamine B assay; type: functional; details: A498, 48 h, read-out: Activity; summary of the method: as §2
[28] = system: DU-145; experiment: Growth inhibition of human DU145 cells assessed as cell growth at 10 uM after 48 hrs by sulforhodamine B assay; type: functional; details: DU-145, 48 h, read-out: Activity; summary of the method: as §2
[29] = system: MCF7; experiment: Growth inhibition of human MCF7 cells assessed as cell growth at 10 uM after 48 hrs by sulforhodamine B assay; type: functional; details: MCF7, 48 h, read-out: Activity; summary of the method: as §2
[30] = system: Hs-578T; experiment: Growth inhibition of human Hs 578T cells assessed as cell growth at 10 uM after 48 hrs by sulforhodamine B assay; type: functional; details: read-out: Activity; summary of the method: as §2
[31] = system: BT-549; experiment: Growth inhibition of human BT549 cells assessed as cell growth at 10 uM after 48 hrs by sulforhodamine B assay; type: functional; details: BT-549, 48 h, read-out: Activity; summary of the method: as §2
[32] = system: T47D; experiment: Growth inhibition of human T47D cells assessed as cell growth at 10 uM after 48 hrs by sulforhodamine B assay; type: functional; details: read-out: Activity; summary of the method: as §3

Structure (SMILES) | pIC50 [1] | pIC50 [2] | growth at 10 µM [3] [%] | growth at 10 µM [4] [%] | growth at 10 µM [5] [%] | growth at 10 µM [6] [%] | growth at 10 µM [7] [%] | growth at 10 µM [8] [%] | growth at 10 µM [9] [%] | growth at 10 µM [10] [%] | growth at 10 µM [11] [%] | growth at 10 µM [12] [%] | growth at 10 µM [13] [%] | growth at 10 µM [14] [%] | growth at 10 µM [15] [%] | growth at 10 µM [16] [%] | growth at 10 µM [17] [%] | growth at 10 µM [18] [%] | growth at 10 µM [19] [%] | growth at 10 µM [20] [%] | also measured
COc1cccc(-n2nc(C(=O)Nc3ccccc3)nc2-c2cc(OC)c(OC)c(OC)c2)c1 | 5.19 | < 4.00 | 105 | 121 | 105 | 93.9 | 91.2 | 83.8 | 97.9 | 96.9 | 111 | 81.1 | 107 | 65.5 | 91.3 | 88 | 79.9 | 96.6 | 102 | 102 | growth at 10 µM [21]: 98%; growth at 10 µM [22]: 93.1%; growth at 10 µM [23]: 89.5%; growth at 10 µM [24]: 101%; growth at 10 µM [25]: 93.1%; growth at 10 µM [26]: 102%; growth at 10 µM [27]: 100%; growth at 10 µM [28]: 104%; growth at 10 µM [29]: 91.6%; growth at 10 µM [30]: 99.7%; growth at 10 µM [31]: 87.4%; growth at 10 µM [32]: 62.2%
CCOc1ccc(-n2nc(C(=O)NCc3cccc(OC)c3)nc2-c2cc(OC)c(OC)c(OC)c2)cc1 | 5.72 | 4.01 | 94.2 | 91 | 69.9 | 72.5 | 89.1 | 72.4 | 95.6 | 89.4 | 94.3 | 81.6 | 102 | 58.7 | 96 | 90 | 73.5 | 96.4 | 88.9 | 92.9 | growth at 10 µM [21]: 90%; growth at 10 µM [22]: 80.4%; growth at 10 µM [23]: 120%; growth at 10 µM [24]: 94.3%; growth at 10 µM [25]: 82.5%; growth at 10 µM [26]: 85.8%; growth at 10 µM [27]: 98.1%; growth at 10 µM [28]: 107%; growth at 10 µM [29]: 84.1%; growth at 10 µM [30]: 93.3%; growth at 10 µM [31]: 92.6%; growth at 10 µM [32]: 69.8%
CCOc1ccc(-n2nc(C(=O)Nc3cccc(OC)c3)nc2-c2cc(OC)c(OC)c(OC)c2)cc1 | 4.43 | 4.78 | 51.9 | 87.5 | 62.5 | 52.6 | 77.7 | 91.9 | 67.2 | 77.3 | 85.9 | 79.8 | 79.3 | 57.9 | 67.3 | 74.3 | 78.3 | 71.2 | 80.8 | 83.7 | growth at 10 µM [21]: 86.9%; growth at 10 µM [22]: 90.7%; growth at 10 µM [23]: 95.5%; growth at 10 µM [24]: 53.1%; growth at 10 µM [25]: 77.5%; growth at 10 µM [26]: 96.5%; growth at 10 µM [27]: 78.8%; growth at 10 µM [28]: 94.8%; growth at 10 µM [29]: 83.5%; growth at 10 µM [30]: 73.2%; growth at 10 µM [31]: 72.3%; growth at 10 µM [32]: 58.5%

Source: ChEMBL document CHEMBL4138126, “Synthesis, antiproliferative, anti-tubulin activity, and docking study of new 1,2,4-triazoles as potential combretastatin analogues” (Eur J Med Chem, 2017)
